# Assay outcomes as filed in PubChem BioAssay.
# MrgX1 antag: antagonists of human MrgX1 receptor; B-score at 10 µM; 310,000 compounds, 1.3% hits; AID 588676; MRGX1-HEK293 calcium flux, Fluo-4, BAM8-22 antagonism; active compounds read low; Q96LB2;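 active means calcium-response B-score plate-corrected more than 3 library SD below zero, starting fluorescence within 5 deviations, no agonist response on first addition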;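 further: peak minus trough fluorescence over baseline after final BAM8-22 challenge near maximal dose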
# MrgX1 ag: human MrgX1 receptor agonism, primary screen | Q96LB2 | MrgX1-HEK293 cells, Fluo-4 calcium fluorescence, agonist mode; active compounds read high | B-score at 10 µM | 310,000 compounds, 0.44% hits | AID 588627;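 active means calcium response B-score plate-corrected fluorescence ratio at least 3 library SD, with starting fluorescence B-score inside 5 SD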
#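 System – MrgX1-expressing HEK293 cells · Incubation – cells plated overnight, dye loaded 0.5 h 37 °C, 0.5 h room temperature · Technique – kinetic Fluo-4 NW fluorescence of intracellular calcium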
# MrgX1 PAM: allosterically activates human MrgX1 receptor signaling | 310,000 compounds, 0.63% hits | AID 588675 | MrgX1-HEK293, Fluo-4 calcium flux, FDSS; active compounds read high | Q96LB2 | B-score at 10 µM;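 active means plate-corrected calcium response at least 3 library SD above typical, normal starting fluorescence, not activating the receptor alone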;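 further: compound read alongside a low EC10 to EC30 dose of BAM8-22 agonist; peak minus trough fluorescence over baseline measured at the second addition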
# RGS4 inh: inhibitors of human RGS4; 310,000 compounds, 0.45% hits; P49798; AID 463165; HEK293 M3R/RGS4 inducible, Fluo-4 calcium flux; active compounds read high; triggered by carbachol at its EC20; B-score at 10 µM;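 active means B-score, a plate-corrected calcium signal, over three deviations above library mean, with baseline fluorescence within five deviations of library mean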;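 further: RGS4 expression induced by doxycycline in cells with stable M3 receptor; B-score is computed from the integrated fluorescence ratio over baseline after carbachol; higher B-score means a larger calcium signal and so more RGS4 inhibition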
# Target sequence (P49798 whole entry, looked up): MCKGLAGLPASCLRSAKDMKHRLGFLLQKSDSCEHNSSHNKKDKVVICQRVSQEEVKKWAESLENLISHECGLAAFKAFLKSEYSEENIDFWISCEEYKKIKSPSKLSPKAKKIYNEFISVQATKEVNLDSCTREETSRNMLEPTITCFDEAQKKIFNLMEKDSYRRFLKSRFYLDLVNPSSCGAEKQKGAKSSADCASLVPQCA
# RGS4 act: potentiators or activators of RGS4. 310,000 compounds, 0.92% hits. HEK293 M3R/inducible RGS4, carbachol calcium flux Fluo4; active compounds read low. B-score at 10 µM;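 active means B-score of the integrated calcium signal more than 4 SD below the library mean, with starting fluorescence not abnormally high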;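 further: negative B-score means reduced calcium response which marks RGS4 activation or potentiation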
#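 Assay system: Inducible-RGS4 HEK293 cells carrying M3 receptor | Schedule: Compound preincubation 20 min at room temperature before agonist | Signal: Kinetic calcium fluorescence imaging with Fluo4-AM dye, 2 µM | Read-out basis: B score from integrated fluorescence ratio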
# RGS4 act valid: RGS4 activation, validation assay; shares compounds with RGS4 act; HEK293 M3R/RGS4 inducible, carbachol calcium flux Fluo4; inhibition, % at 10 µM; 1,100 compounds, 89% hits; AID 602282;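 active means inhibition above 3 SD of the buffer control wells, cut at about 41% in these data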;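 further: signal is the integrated peak-minus-minimum Fluo4 fluorescence over baseline ratio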
# M3R Ca counter: counter-screen for RGS4 activators: effect in non-induced cells. shares compounds with RGS4 act. HEK293 M3R non-induced RGS4, Fluo4 calcium flux; after carbachol challenge at its EC90. inhibition, % at 10 µM. 1,100 compounds, 82% hits. AID 602283;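 active means inhibition exceeding 3 SD of buffer-only control wells, cut at about 26% in these data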;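 further: percent drop in integrated peak-minus-baseline over baseline Fluo4 ratio after carbachol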
# * = called active by the depositor; i = inactive; nt = no result given. Sampled rows, rich in hits. Any-hit rate of the full collection: about 3.5%.
SMILES,MrgX1 antag,MrgX1 ag,MrgX1 PAM,RGS4 inh,RGS4 act,RGS4 act valid,M3R Ca counter
CCC[C@@H](NS(=O)(=O)c1ccc(C)cc1)C(=O)Oc1ccc2c3c(c(=O)oc2c1)CCC3,i,i,i,i,-7.6*,92*,71*
CCN1C(=O)CS/C1=N\S(=O)(=O)c1ccc(Cl)cc1,i,i,i,i,i,nt,nt
COc1ccc(-c2csc(N3CCN(c4cc(C)nc5ccccc45)CC3)n2)cc1OC,i,i,i,i,-8.5*,92*,86*
c1ccc(COc2ccc(OCCCN3CCCC3)cc2)cc1,i,i,i,i,-11*,94*,57*
c1ccc(-c2nc(N3CCCCCC3)nc(-n3ccnc3)n2)cc1,i,i,i,i,-8.7*,92*,61*
CC(Oc1cccc2cccnc12)C(=O)N/N=C/c1ccc2c(c1)OCO2 (configuration not stated),i,i,i,i,-13*,0,0
CCC(CC)C(=O)Nc1cccc(C(=O)N2CCOCC2)c1,i,i,i,i,-10*,0,0
COc1ccc(-c2csc3ncnc(N4CCN(S(=O)(=O)c5cccs5)CC4)c23)cc1,i,i,i,i,-8.2*,42*,84*
CN(Cc1ccc(C#CCCO)cc1)CC1CCCN(CCc2ccc(Cl)cc2)C1 (configuration not stated),i,i,i,i,i,nt,nt
CCOc1cnc(-c2c(-c3c(Cl)cccc3Cl)noc2C)o1,i,i,i,i,-8.5*,90*,61*
O=C(N/N=C/C1=C(N2CCOCC2)C(=C\c2ccccc2)/CC1)Nc1ccccc1,i,i,i,i,i,nt,nt
Cc1ccc(OCCn2cc(/C=N/NC(=O)c3ccncc3)c3ccccc32)cc1,i,i,i,i,i,nt,nt
O=C(COC(=O)c1cnccn1)Nc1ncc(Cl)cc1Cl,i,i,i,i,i,nt,nt
CCCN1CCc2c(sc(NC(=O)c3ccc(S(=O)(=O)N(C)c4ccccc4)cc3)c2C(=O)NC)C1,i,i,i,i,-9.5*,84*,52*
O=C(Nc1ccccc1N1CCN(C(=O)c2ccccc2)CC1)c1ccc(Br)o1,i,i,i,i,-7.8*,48*,0
Cc1cc(=O)n(C(NC(=O)c2ccccc2)C(=O)c2ccccc2)cn1 (configuration not stated),i,i,i,i,-9.2*,0,0
COc1ccc(C(=O)C2CCCN(C/C=C/c3ccccc3OC)C2)c(OC)c1 (configuration not stated),i,i,i,i,-9.3*,88*,84*
C=C(C(=O)c1ccccc1)C(CC(=O)c1ccccc1)c1ccccc1 (configuration not stated),i,i,i,i,i,nt,nt
CN1/C(=C\C=O)C(C)(C)c2ccccc21,i,i,i,i,i,nt,nt
Cc1ccccc1OCC(=O)Nc1ccc(C)c(S(=O)(=O)N2CCCCCC2)c1,i,i,i,i,i,nt,nt
Cc1cc(C)c(NC(=O)c2cc(C(=O)O)ccc2C(=O)O)c([N+](=O)[O-])c1,i,i,i,i,i,nt,nt
Oc1ccccc1C=NCCN=Cc1ccccc1O,i,i,i,i,i,nt,nt
Cc1cccc(NC(=O)CNCC(=O)Nc2cccc(C)c2C)c1C,i,i,i,i,i,nt,nt
O=C(NCC1CCCO1)c1cc2nc(-c3ccco3)cc(C(F)(F)Cl)n2n1 (configuration not stated),i,i,i,i,i,nt,nt
COc1cccc(OC)c1OCCNCC1CSc2ccccc2O1 (configuration not stated),i,i,i,i,-8.1*,0,0
CC(=O)[C@H]1CC[C@H]2[C@@H]3C=CC4=CC(=O)CC[C@@]4(C)[C@@H]3CC[C@]12C,i,i,i,nt,nt,nt,nt
CC(C)CCNC(=S)Nc1ccc([N+](=O)[O-])cc1,i,i,i,i,i,nt,nt
